Test results published in article PMC11315199 (Heliyon, 2024).

Key:
melanocytes = details: 1 mM for 48 h; cited from earlier work
tyrosinase = details: treating hyperpigmentation disorders; cited from earlier work
human melanocytes = details: doses between 1.25 and 10 μM; cited from earlier work
B16F10 cells = test: Anti-melanogenesis activity on B16F10 murine melanomas; format: cell-based; details: 20 μg/ml, 72 h
Outline: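 B16F10 murine melanoma cells (ATCC; DMEM with 10 % FBS) are seeded in 6-well plates and held 24 h in a CO₂ incubator, then exposed to test compound for 72 h. Cells are washed with 1xPBS, dissolved in 10 % NaOH at 60 °C for 1 h, and melanin is read at 450 nm. % anti-melanogenesis = 100 − (Mt/Mc × 100) versus untreated control. Triplicate, three independent experiments; mean ± SD.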

[1] = tested on: cultured human melanoma cells; details: cited from earlier work

With `O=C1O[C@H]([C@@H](O)CO)C([O-])=C1OP(=O)([O-])[O-].O=C1O[C@H]([C@@H](O)CO)C([O-])=C1OP(=O)([O-])[O-].[Mg+2].[Mg+2].[Mg+2]` [MAP, Magnesium ascorbyl phosphate] as the compound, how does the “cytotoxic or cell growth inhibiting effects” value (melanocytes) read?
Its value is “no noticeable cytotoxic or cell growth inhibiting effects”.

Which pigmentation reduction (tyrosinase) does the source give for `OC[C@H]1O[C@@H](Oc2ccc(O)cc2)[C@H](O)[C@@H](O)[C@@H]1O` [arbutin] here?
Its pigmentation reduction is 43.5%.

For `COc1cc(/C=C/C(=O)CC(=O)/C=C/c2ccc(O)c(OC)c2)ccc1O` [CC, Curcumin], which melanocyte viability (human melanocytes) is on record?
Its melanocyte viability is “without affecting melanocyte viability”.

With `CC(=O)Cc1cc(=O)c2c(C)cc(O)c([C@@H]3O[C@H](CO)[C@@H](O)[C@H](O)[C@H]3O)c2o1` [aloesin] as the compound, how does the pigmentation reduction (tyrosinase) read?
The pigmentation reduction was 34%.

For `O=c1cc(CO)occ1O` [kojic acid], which “% Anti-melanogenesis” value (B16F10 cells) is on record?
Its value is 44.54 ± 2.47%.

What does the source list for `OC[C@H]1O[C@H](Oc2ccc(O)cc2)[C@H](O)[C@@H](O)[C@@H]1O` [AA, Alpha arbutin]?
melanin content and tyrosinase activity ([1]; 0.25–0.5 mM): decreased melanin content and tyrosinase activity in a dose-dependent manner; cell proliferation ([1]; 0.25–1 mM): no effect on cell proliferation
